Results taken from ChEMBL document CHEMBL3351928, “Discovery of clinical candidate 1-(4-(3-(4-(1H-benzo[d]imidazole-2-carbonyl)phenoxy)pyrazin-2-yl)piperidin-1-yl)ethanone (AMG 579), a potent, selective, and efficacious inhibitor of phosphodiesterase 10A (PDE10A)” (J Med Chem, 2014).

Experiments:
[1] = Half life in rat at 10 mg/kg, po; assay type: ADME, organism-based; design: dose 10 mg/kg, route oral; conditions: in vivo
Rattus norvegicus [2] = experiment: (§1) AUC in rat at 10 mg/kg, po; assay type: ADME, organism-based, Plasma; design: dose 10 mg/kg, route oral; conditions: in vivo
[3] = Oral bioavailability in dog at 0.5 mg/kg; assay type: ADME, organism-based, Canis lupus familiaris; conditions: in vivo
Rattus norvegicus [4] = experiment: Reversal of PCP-induced hyperlocomotor activity in Sprague-Dawley rat assessed as effect on locomotor activity administered orally 1 hr before PCP dosing and measured at 10 mins intervals over 2 hrs period; assay type: functional; conditions: po, read-out: MED
Procedure, shortened: (§2)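 Adult male Sprague-Dawley rats (250–280 g) were first acclimated to the test cage for 60 min. They then received oral doses of 0.1, 0.3, 1 or 3 mg/kg, n = 10. After 1 h they were given PCP 8 mg/kg subcutaneously. Photobeam breaks were collected at 10 min intervals and compiled over 2 h. Groups were compared with vehicle by one-way ANOVA followed by Dunnett's test, and the minimum effective dose was determined.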

[5] = Volume of distribution at steady state in non-human primates at 0.5 mg/kg, iv; assay type: ADME, organism-based; design: dose 0.5 mg/kg, route intravenous; conditions: monkey, in vivo, read-out: Vdss
Rattus norvegicus [6] = experiment: Target occupancy of PDE10A in Sprague-Dawley rat striatum measured 1 hr post dosing and 10 mins post iv dosing of tracer by LC-MS/MS method; assay type: functional, organism-based
Procedure, shortened: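 Sprague-Dawley rats received oral doses of 0.1, 0.3, 1, 3, 10 and 30 mg/kg, n = 4 per dose. Tissue was taken 1 h after dosing and 10 min after IV tracer. Striatal tracer was compared with thalamic tracer by LC-MS/MS. An occupancy EC50 was calculated against total plasma concentration.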

Rattus norvegicus [7] = experiment: Effect on locomotor activity in orally dosed Sprague-Dawley rat measured at 10 mins intervals over 2 hrs period; assay type: ADME, organism-based; conditions: in vivo, po; procedure, shortened: as §2
[8] = Volume of distribution at steady state in dog at 0.5 mg/kg, iv; assay type: ADME, organism-based, Canis lupus familiaris; design: dose 0.5 mg/kg, route intravenous; conditions: in vivo, read-out: Vdss
[9] = Half life in non-human primates at 0.5 mg/kg, iv; assay type: ADME, organism-based; design: dose 0.5 mg/kg, route intravenous; conditions: monkey, in vivo
[10] = Metabolic stability in human liver microsomes assessed as clearance at 1 uM in presence of NADPH at 37 degC incubated for 30 mins; assay type: ADME; conditions: read-out: CLH
[11] = Volume of distribution at steady state in rat at 2 mg/kg, iv; assay type: ADME, organism-based; design: dose 2 mg/kg, route intravenous; conditions: in vivo, read-out: Vdss
[12] = Half life in dog at 0.5 mg/kg, iv; assay type: ADME, organism-based, Canis lupus familiaris; design: dose 0.5 mg/kg, route intravenous; conditions: in vivo
[13] = target: cAMP and cAMP-inhibited cGMP 3',5'-cyclic phosphodiesterase 10A (Homo sapiens, UniProt Q9Y233); experiment: Inhibition of human recombinant PDE10A using cAMP as substrate incubated for 30 mins prior to substrate addition measured after 3 hrs to overnight by IMAP FRET assay
Sequence of cAMP and cAMP-inhibited cGMP 3',5'-cyclic phosphodiesterase 10A (Q9Y233 whole entry): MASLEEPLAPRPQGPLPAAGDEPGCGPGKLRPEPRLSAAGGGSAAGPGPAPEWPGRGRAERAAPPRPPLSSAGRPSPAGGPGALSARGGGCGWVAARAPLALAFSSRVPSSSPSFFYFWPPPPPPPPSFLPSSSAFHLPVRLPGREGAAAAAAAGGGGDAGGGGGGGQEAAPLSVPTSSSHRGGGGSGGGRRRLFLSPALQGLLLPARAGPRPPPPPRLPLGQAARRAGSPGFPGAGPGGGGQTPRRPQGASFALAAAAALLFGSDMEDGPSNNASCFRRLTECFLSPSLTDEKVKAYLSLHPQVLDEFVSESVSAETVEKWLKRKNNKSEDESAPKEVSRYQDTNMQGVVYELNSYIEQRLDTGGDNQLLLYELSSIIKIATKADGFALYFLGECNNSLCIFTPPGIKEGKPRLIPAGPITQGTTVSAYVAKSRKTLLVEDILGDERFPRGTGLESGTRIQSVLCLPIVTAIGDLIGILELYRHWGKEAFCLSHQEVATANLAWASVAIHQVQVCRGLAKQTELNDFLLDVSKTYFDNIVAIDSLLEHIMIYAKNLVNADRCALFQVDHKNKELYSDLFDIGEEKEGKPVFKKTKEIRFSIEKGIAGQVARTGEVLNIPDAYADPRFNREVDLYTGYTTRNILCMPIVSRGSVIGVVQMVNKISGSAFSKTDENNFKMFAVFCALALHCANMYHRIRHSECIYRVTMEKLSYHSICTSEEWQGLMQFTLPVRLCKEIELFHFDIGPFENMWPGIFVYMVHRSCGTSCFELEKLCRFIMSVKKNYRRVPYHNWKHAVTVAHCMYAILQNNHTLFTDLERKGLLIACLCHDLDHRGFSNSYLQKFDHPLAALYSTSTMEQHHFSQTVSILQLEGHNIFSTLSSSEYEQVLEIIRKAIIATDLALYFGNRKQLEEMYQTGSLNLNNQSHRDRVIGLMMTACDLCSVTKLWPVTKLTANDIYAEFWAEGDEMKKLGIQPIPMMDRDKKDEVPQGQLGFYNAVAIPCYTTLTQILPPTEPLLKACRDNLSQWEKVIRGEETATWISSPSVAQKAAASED

[14] = Metabolic stability in rat liver microsomes assessed as clearance at 1 uM in presence of NADPH at 37 degC incubated for 30 mins; assay type: ADME; conditions: read-out: CLH
[15] = AUC in non-human primates at 0.5 mg/kg, iv; assay type: ADME, organism-based; design: dose 0.5 mg/kg, route intravenous; conditions: monkey, plasma
Rattus norvegicus [16] = experiment: (§3) Oral bioavailability in rat at 10 mg/kg; assay type: ADME, organism-based; conditions: in vivo
[17] = Half life in rat at 2 mg/kg, iv; assay type: ADME, organism-based; design: dose 2 mg/kg, route intravenous; conditions: in vivo
[18] = Half life in dog at 0.5 mg/kg, po; assay type: ADME, organism-based, Canis lupus familiaris; design: dose 0.5 mg/kg, route oral; conditions: in vivo
[19] = Clearance in non-human primates at 0.5 mg/kg, iv; assay type: ADME, organism-based; design: dose 0.5 mg/kg, route intravenous; conditions: monkey, in vivo
[20] = Clearance in rat at 2 mg/kg, iv; assay type: ADME, organism-based; design: dose 2 mg/kg, route intravenous; conditions: in vivo
Rattus norvegicus [21] = experiment: Target occupancy of PDE10A in Sprague-Dawley rat striatum at 10 mg/kg, po administered as single dose measured 1 hr post dosing and 10 mins post iv dosing of tracer by LC-MS/MS method; assay type: functional
[22] = AUC in dog at 0.5 mg/kg, iv; assay type: ADME, organism-based, Canis lupus familiaris; design: dose 0.5 mg/kg, route intravenous; conditions: plasma
[23] = Clearance in dog at 0.5 mg/kg, iv; assay type: ADME, organism-based, Canis lupus familiaris; design: dose 0.5 mg/kg, route intravenous; conditions: in vivo
[24] = AUC in dog at 0.5 mg/kg, po; assay type: ADME, organism-based, Canis lupus familiaris; design: dose 0.5 mg/kg, route oral; conditions: plasma
Rattus norvegicus [25] = experiment: (§4) AUC in rat at 2 mg/kg, iv; assay type: ADME, organism-based, Plasma; design: dose 2 mg/kg, route intravenous; conditions: in vivo
Phosphodiesterase 4 = Phosphodiesterase 4 (Homo sapiens, UniProt P27815+Q08499+Q07343+Q08493); experiment: Inhibition of PDE4 (unknown origin); assay type: protein assay
Phosphodiesterase 7 = Phosphodiesterase 7 (Homo sapiens, UniProt Q13946+Q9NP56); experiment: Inhibition of PDE7 (unknown origin); assay type: protein assay
[26] = as §1; assay type: ADME, organism-based, Plasma; design: dose 10 mg/kg, route oral; conditions: plasma
[27] = Oral bioavailability in dog at 1 mg/kg; assay type: ADME, organism-based, Canis lupus familiaris; conditions: in vivo
Phosphodiesterase 1 = Phosphodiesterase 1 (Homo sapiens, UniProt P54750+Q01064+Q14123); experiment: Inhibition of PDE1 (unknown origin); assay type: protein assay
[28] = Half life in dog at 1 mg/kg, po; assay type: ADME, organism-based, Canis lupus familiaris; design: dose 1 mg/kg, route oral; conditions: in vivo
Phosphodiesterase 8 = Phosphodiesterase 8 (Homo sapiens, UniProt O95263+O60658); experiment: Inhibition of PDE8 (unknown origin); assay type: protein assay
[29] = Half life in non-human primates at 0.5 mg/kg, po; assay type: ADME, organism-based; design: dose 0.5 mg/kg, route oral; conditions: monkey, in vivo
Phosphodiesterase 6 = experiment: Inhibition of PDE6 (unknown origin); assay type: protein assay, Homo sapiens
[30] = target: High affinity cGMP-specific 3',5'-cyclic phosphodiesterase 9A (Homo sapiens, UniProt O76083); experiment: Inhibition of PDE9 (unknown origin)
Sequence of High affinity cGMP-specific 3',5'-cyclic phosphodiesterase 9A (O76083 whole entry): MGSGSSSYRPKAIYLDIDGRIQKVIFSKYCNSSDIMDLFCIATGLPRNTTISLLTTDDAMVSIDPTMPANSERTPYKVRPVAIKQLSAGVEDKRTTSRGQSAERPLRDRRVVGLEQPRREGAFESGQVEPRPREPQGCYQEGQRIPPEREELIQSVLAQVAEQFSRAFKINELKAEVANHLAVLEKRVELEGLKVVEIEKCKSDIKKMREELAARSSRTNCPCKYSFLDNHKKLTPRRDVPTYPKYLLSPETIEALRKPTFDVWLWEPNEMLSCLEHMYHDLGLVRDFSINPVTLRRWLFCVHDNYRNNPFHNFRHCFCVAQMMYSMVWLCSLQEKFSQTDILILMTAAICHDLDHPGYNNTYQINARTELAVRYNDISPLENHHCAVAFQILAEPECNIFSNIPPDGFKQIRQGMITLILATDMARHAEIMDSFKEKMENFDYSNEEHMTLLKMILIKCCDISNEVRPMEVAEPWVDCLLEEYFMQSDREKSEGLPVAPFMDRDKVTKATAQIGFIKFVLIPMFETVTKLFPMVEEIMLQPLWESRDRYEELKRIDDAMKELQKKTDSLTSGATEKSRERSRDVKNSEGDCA

[31] = AUC in non-human primates at 0.5 mg/kg, po; assay type: ADME, organism-based; design: dose 0.5 mg/kg, route oral; conditions: monkey, plasma
[32] = as §3; assay type: ADME, organism-based; conditions: in vivo
[33] = Oral bioavailability in non-human primates at 0.5 mg/kg; assay type: ADME, organism-based; conditions: monkey, in vivo
[34] = AUC in dog at 1 mg/kg, po; assay type: ADME, organism-based, Canis lupus familiaris; design: dose 1 mg/kg, route oral; conditions: plasma
Phosphodiesterase 3 = Phosphodiesterase 3 (Homo sapiens, UniProt Q14432+Q13370); experiment: Inhibition of PDE3 (unknown origin); assay type: protein assay
[35] = target: Dual 3',5'-cyclic-AMP and -GMP phosphodiesterase 11A (Homo sapiens, UniProt Q9HCR9); experiment: Inhibition of PDE11 (unknown origin)
Sequence of Dual 3',5'-cyclic-AMP and -GMP phosphodiesterase 11A (Q9HCR9 whole entry): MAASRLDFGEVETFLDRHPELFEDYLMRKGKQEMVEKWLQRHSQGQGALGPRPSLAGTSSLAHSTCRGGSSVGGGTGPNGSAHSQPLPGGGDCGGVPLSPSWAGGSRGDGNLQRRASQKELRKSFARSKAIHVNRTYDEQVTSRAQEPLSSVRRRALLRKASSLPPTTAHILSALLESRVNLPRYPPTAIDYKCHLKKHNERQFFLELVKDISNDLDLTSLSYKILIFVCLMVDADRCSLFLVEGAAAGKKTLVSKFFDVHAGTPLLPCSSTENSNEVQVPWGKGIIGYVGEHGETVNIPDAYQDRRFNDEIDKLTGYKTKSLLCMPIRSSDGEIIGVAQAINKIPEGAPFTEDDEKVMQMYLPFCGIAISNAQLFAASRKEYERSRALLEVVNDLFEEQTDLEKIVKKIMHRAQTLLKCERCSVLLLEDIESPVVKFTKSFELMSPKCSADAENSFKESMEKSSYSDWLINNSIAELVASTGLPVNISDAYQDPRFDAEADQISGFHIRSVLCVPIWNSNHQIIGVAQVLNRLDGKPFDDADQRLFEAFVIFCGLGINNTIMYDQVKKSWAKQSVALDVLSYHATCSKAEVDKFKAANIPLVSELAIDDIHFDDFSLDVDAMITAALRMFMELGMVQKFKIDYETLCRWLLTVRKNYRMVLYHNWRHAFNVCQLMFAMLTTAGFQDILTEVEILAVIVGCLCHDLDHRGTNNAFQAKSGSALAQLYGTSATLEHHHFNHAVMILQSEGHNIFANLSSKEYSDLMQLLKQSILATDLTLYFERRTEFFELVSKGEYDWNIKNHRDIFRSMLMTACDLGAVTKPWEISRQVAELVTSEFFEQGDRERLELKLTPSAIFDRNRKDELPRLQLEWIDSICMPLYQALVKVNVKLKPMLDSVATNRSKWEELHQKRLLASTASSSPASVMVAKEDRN

[36] = target: cGMP-dependent 3',5'-cyclic phosphodiesterase (Homo sapiens, UniProt O00408); experiment: Inhibition of PDE2 (unknown origin)
Sequence of cGMP-dependent 3',5'-cyclic phosphodiesterase (O00408 whole entry): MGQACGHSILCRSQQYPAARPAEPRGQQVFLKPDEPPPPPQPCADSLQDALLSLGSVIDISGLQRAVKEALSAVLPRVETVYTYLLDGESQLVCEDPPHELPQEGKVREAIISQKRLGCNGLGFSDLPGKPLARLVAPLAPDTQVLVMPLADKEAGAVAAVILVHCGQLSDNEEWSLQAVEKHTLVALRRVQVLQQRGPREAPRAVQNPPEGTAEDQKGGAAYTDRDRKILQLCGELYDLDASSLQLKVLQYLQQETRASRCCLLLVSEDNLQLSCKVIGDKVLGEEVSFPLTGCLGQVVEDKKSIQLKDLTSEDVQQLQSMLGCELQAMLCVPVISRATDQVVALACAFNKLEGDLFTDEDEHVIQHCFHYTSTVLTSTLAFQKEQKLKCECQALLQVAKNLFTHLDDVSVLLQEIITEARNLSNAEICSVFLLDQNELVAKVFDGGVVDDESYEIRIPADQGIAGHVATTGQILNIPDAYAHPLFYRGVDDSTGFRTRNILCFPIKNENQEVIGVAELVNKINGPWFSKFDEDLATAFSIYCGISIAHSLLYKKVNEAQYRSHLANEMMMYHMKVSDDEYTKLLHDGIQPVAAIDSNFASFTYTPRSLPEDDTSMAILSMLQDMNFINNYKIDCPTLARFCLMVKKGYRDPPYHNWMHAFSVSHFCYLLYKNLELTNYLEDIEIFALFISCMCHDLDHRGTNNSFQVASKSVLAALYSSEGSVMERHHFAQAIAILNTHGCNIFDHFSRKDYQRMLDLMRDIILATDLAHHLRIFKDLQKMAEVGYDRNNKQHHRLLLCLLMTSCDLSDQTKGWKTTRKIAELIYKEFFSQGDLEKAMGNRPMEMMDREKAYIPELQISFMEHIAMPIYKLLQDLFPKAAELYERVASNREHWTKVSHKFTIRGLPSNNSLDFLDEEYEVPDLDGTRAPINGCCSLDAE

[37] = target: cGMP-specific 3',5'-cyclic phosphodiesterase (Canis lupus familiaris, UniProt O77746); experiment: Inhibition of PDE5 (unknown origin); design: species or system Homo sapiens
[38] = as §4; assay type: ADME, organism-based, Plasma; design: dose 2 mg/kg, route intravenous; conditions: plasma

| SMILES | half-life [1] | minimal effective dose (Rattus norvegicus [4]) | Vd [5] | EC50 (Rattus norvegicus [6]) | Occ (Rattus norvegicus [6]) | Activity (Rattus norvegicus [7]) | Vd [8] | half-life [9] | microsomal CLint at 1 µM [10] | Vd [11] | half-life [12] | IC50 [13] | microsomal CLint at 1 µM [14] | AUC [15] | half-life [17] | clearance [19] | clearance [20] | Occ (Rattus norvegicus [21]) | AUC [22] | clearance [23] | further results |
| --- | --- | --- | --- | --- | --- | --- | --- | --- | --- | --- | --- | --- | --- | --- | --- | --- | --- | --- | --- | --- | --- |
| CC(=O)N1CCC(c2cccnc2Oc2ccc(C(=O)c3nc4ccccc4[nH]3)cc2)CC1 | 1.72 h | 0.3 mg/kg | 1.62 L/kg | 965 nM | Dose-dependent effect | Non-toxic | 0.5 L/kg | 1.26 h | 29 µL/min/mg | 31.2 L/kg | 7.41 h | 0.1 nM | 463 µL/min/mg | 1.61 µM·h | 23.1 h | 13.7 mL/min/kg | 50.5 mL/min/kg | 86.5% | 21.5 µM·h | 0.867 mL/min/kg | AUC (Rattus norvegicus [2]): 5.07 µM·h; bioavailability [3]: 45%; F (Rattus norvegicus [16]): 63%; half-life [18]: 5.07 h; AUC [24]: 9.59 µM·h; AUC (Rattus norvegicus [25]): 1.62 µM·h |
| O=C(c1ccc(Oc2ncccc2C2CCOCC2)cc1)c1nc2ccccc2[nH]1 |  |  |  |  |  |  |  |  | 100 µL/min/mg |  |  |  | > 399 µL/min/mg |  |  |  |  | 69.2% |  |  |  |
| CC(=O)N1CCC(c2nccnc2Oc2ccc(C(=O)c3nc4ccccc4[nH]3)cc2)CC1 | 3.35 h | 0.3 mg/kg | 0.83 L/kg | 711 nM | Dose-dependent effect | Non-toxic | 0.77 L/kg | 1.09 h | 20 µL/min/mg | 0.81 L/kg | 6.89 h | 0.1 nM | 41 µL/min/mg | 3.41 µM·h | 3.16 h | 5.67 mL/min/kg | 9 mL/min/kg | 86.3% | 13.7 µM·h | 1.23 mL/min/kg | IC50 (Phosphodiesterase 4): > 30000 nM; IC50 (Phosphodiesterase 7): > 30000 nM; AUC [26]: 19.8 µM·h; bioavailability [27]: 72%; IC50 (Phosphodiesterase 1): > 30000 nM; half-life [28]: 11 h; IC50 (Phosphodiesterase 8): > 30000 nM; half-life [29]: 2.48 h; IC50 (Phosphodiesterase 6): > 30000 nM; IC50 [30]: > 30000 nM; AUC [31]: 2.4 µM·h; bioavailability [32]: 49%; bioavailability [33]: 71%; AUC [34]: 16.9 µM·h; IC50 (Phosphodiesterase 3): > 30000 nM; IC50 [35]: > 30000 nM; IC50 [36]: > 30000 nM; IC50 [37]: > 30000 nM; AUC [38]: 8.31 µM·h |
| O=C(c1ccc(Oc2nccnc2C2CCOCC2)cc1)c1nc2ccccc2[nH]1 | 3.99 h | 1 mg/kg |  | 117 nM | Dose-dependent effect | Non-toxic |  |  | 50 µL/min/mg | 2.27 L/kg |  | 0.8 nM | 119 µL/min/mg |  | 4.26 h |  | 10.3 mL/min/kg | 91% |  |  | AUC [26]: 7.93 µM·h; bioavailability [32]: 22%; AUC [38]: 7.75 µM·h |
